Results: ChEMBL document CHEMBL2311435, “Development of 18F-labeled picolinamide probes for PET imaging of malignant melanoma” (J Med Chem, 2013)

Columns and labels:
Nucleic Acid [1] = assay: Ratio of drug uptake in tumor to lungs of C57BL/6 mouse xenografted with mouse B16F10 cells at 3.7 MBq, iv after 2 hrs by gamma-scintillation counting analysis; format: ADME, organism-based, B16-F10; details: in vivo
Outline: (§1)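 Same subcutaneous B16F10 model and tail-vein dose of about 3.7 MBq (100 μCi), n = 4 per group. Dissection at 1 or 2 h p.i. Gamma-counter %ID/g of tumor divided by that of blood, lung, liver or muscle, given as mean ± SD.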

Nucleic Acid [2] = assay: Ratio of drug uptake in tumor to blood of C57BL/6 mouse xenografted with mouse B16F10 cells at 3.7 MBq, iv after 2 hrs by gamma-scintillation counting analysis; format: ADME, organism-based, B16-F10; details: tumour; outline: as §1
Spleen [3] = assay: Biodistribution in spleen of C57BL/6 mouse xenografted with mouse B16F10 cells at 3.7 MBq, iv after 2 hrs by gamma-scintillation counting analysis; format: ADME, organism-based, B16-F10; details: in vivo
Outline: (§2)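 1.0 × 10^6 B16F10 cells in PBS injected subcutaneously into the right shoulder of C57BL/6 mice, grown to 0.5 cm (~10 day). Tail-vein injection of about 3.7 MBq (100 μCi) 18F probe in PBS (0.1 M, pH 7.4). Killed at 1.0 or 2.0 h p.i. (n = 4 per group). Tissues excised, weighed and gamma-counted; uptake expressed as %ID/g, mean ± SD.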

Liver [4] = assay: Biodistribution in liver of C57BL/6 mouse xenografted with mouse B16F10 cells at 3.7 MBq, iv after 2 hrs by gamma-scintillation counting analysis; format: ADME, organism-based, B16-F10; details: in vivo; outline: as §2
Nucleic Acid [5] = assay: Ratio of drug uptake in tumor to liver of C57BL/6 mouse xenografted with mouse B16F10 cells at 3.7 MBq, iv after 1 hr by gamma-scintillation counting analysis; format: ADME, organism-based, B16-F10; details: in vivo; outline: as §1
Nucleic Acid [6] = assay: Ratio of drug uptake in tumor to blood of C57BL/6 mouse xenografted with mouse B16F10 cells at 3.7 MBq, iv after 1 hr by gamma-scintillation counting analysis; format: ADME, organism-based, B16-F10; details: tumour; outline: as §1
Zone of skin [7] = assay: Biodistribution in skin of C57BL/6 mouse xenografted with mouse B16F10 cells at 3.7 MBq, iv after 1 hr by gamma-scintillation counting analysis; format: ADME, organism-based, B16-F10; details: in vivo; outline: as §2
Brain [8] = assay: Biodistribution in brain of C57BL/6 mouse xenografted with mouse B16F10 cells at 3.7 MBq, iv after 2 hrs by gamma-scintillation counting analysis; format: ADME, organism-based, B16-F10; details: in vivo; outline: as §2
Bone [9] = assay: Biodistribution in bone of C57BL/6 mouse xenografted with mouse B16F10 cells at 3.7 MBq, iv after 1 hr by gamma-scintillation counting analysis; format: ADME, organism-based, Bone element, B16-F10; details: in vivo; outline: as §2
Kidney [10] = assay: Biodistribution in kidney of C57BL/6 mouse xenografted with mouse B16F10 cells at 3.7 MBq, iv after 1 hr by gamma-scintillation counting analysis; format: ADME, organism-based, B16-F10; details: in vivo; outline: as §2
Intestine [11] = assay: Biodistribution in intestine of C57BL/6 mouse xenografted with mouse B16F10 cells at 3.7 MBq, iv after 1 hr by gamma-scintillation counting analysis; format: ADME, organism-based, B16-F10; details: in vivo; outline: as §2
Kidney [12] = assay: Biodistribution in kidney of C57BL/6 mouse xenografted with mouse B16F10 cells at 3.7 MBq, iv after 2 hrs by gamma-scintillation counting analysis; format: ADME, organism-based, B16-F10; details: in vivo; outline: as §2
Liver [13] = assay: Biodistribution in liver of C57BL/6 mouse xenografted with mouse B16F10 cells at 3.7 MBq, iv after 1 hr by gamma-scintillation counting analysis; format: ADME, organism-based, B16-F10; details: in vivo; outline: as §2
Mus musculus [14] = assay: Biodistribution in eye of C57BL/6 mouse xenografted with mouse B16F10 cells at 3.7 MBq, iv after 2 hrs by gamma-scintillation counting analysis; format: ADME, organism-based, B16-F10; details: in vivo; outline: as §2
Muscle tissue [15] = assay: Biodistribution in muscle of C57BL/6 mouse xenografted with mouse B16F10 cells at 3.7 MBq, iv after 2 hrs by gamma-scintillation counting analysis; format: ADME, organism-based, B16-F10; details: in vivo; outline: as §2
Spleen [16] = assay: Biodistribution in spleen of C57BL/6 mouse xenografted with mouse B16F10 cells at 3.7 MBq, iv after 1 hr by gamma-scintillation counting analysis; format: ADME, organism-based, B16-F10; details: in vivo; outline: as §2
Heart [17] = assay: Biodistribution in heart of C57BL/6 mouse xenografted with mouse B16F10 cells at 3.7 MBq, iv after 2 hrs by gamma-scintillation counting analysis; format: ADME, organism-based, B16-F10; details: in vivo; outline: as §2
Mus musculus [18] = assay: Biodistribution in lungs of C57BL/6 mouse xenografted with mouse B16F10 cells at 3.7 MBq, iv after 2 hrs by gamma-scintillation counting analysis; format: ADME, organism-based, Lung, B16-F10; details: in vivo; outline: as §2
Nucleic Acid [19] = assay: Ratio of drug uptake in tumor to muscle of C57BL/6 mouse xenografted with mouse B16F10 cells at 3.7 MBq, iv after 1 hr by gamma-scintillation counting analysis; format: ADME, organism-based, B16-F10; details: in vivo; outline: as §1
Mus musculus [20] = assay: Biodistribution in tumor of C57BL/6 mouse xenografted with mouse B16F10 cells at 3.7 MBq, iv after 1 hr by gamma-scintillation counting analysis; format: ADME, organism-based, Neoplasm, B16-F10; details: in vivo; outline: as §2
Pancreas [21] = assay: Biodistribution in pancreas of C57BL/6 mouse xenografted with mouse B16F10 cells at 3.7 MBq, iv after 1 hr by gamma-scintillation counting analysis; format: ADME, organism-based, B16-F10; details: in vivo; outline: as §2
Stomach [22] = assay: Biodistribution in stomach of C57BL/6 mouse xenografted with mouse B16F10 cells at 3.7 MBq, iv after 2 hrs by gamma-scintillation counting analysis; format: ADME, organism-based, B16-F10; details: in vivo; outline: as §2
Nucleic Acid [23] = assay: Ratio of drug uptake in tumor to liver of C57BL/6 mouse xenografted with mouse B16F10 cells at 3.7 MBq, iv after 2 hrs by gamma-scintillation counting analysis; format: ADME, organism-based, B16-F10; details: in vivo; outline: as §1
Heart [24] = assay: Biodistribution in heart of C57BL/6 mouse xenografted with mouse B16F10 cells at 3.7 MBq, iv after 1 hr by gamma-scintillation counting analysis; format: ADME, organism-based, B16-F10; details: in vivo; outline: as §2
Blood [25] = assay: Biodistribution in blood of C57BL/6 mouse xenografted with mouse B16F10 cells at 3.7 MBq, iv after 2 hrs by gamma-scintillation counting analysis; format: ADME, organism-based, B16-F10; details: in vivo; outline: as §2
[26] = Drug uptake in tumor of C57BL/6 mouse xenografted with mouse B16F10 cells at 3.7 MBq, iv after 2 hrs by PET imaging analysis; format: ADME, organism-based, Neoplasm, B16-F10; details: in vivo
Outline: (§3)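 Static small-animal PET at 0.5, 1 and 2 h after tail-vein injection of ~3.7 MBq (100 μCi) into B16F10-bearing C57BL/6 mice (n = 4 per probe). Isoflurane anesthesia, 5% induction and 2% maintenance in O2. Decay-corrected images. ROI-derived %ID/g assumes 1 g/ml density, without attenuation correction. Mean ± SD.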

[27] = Drug uptake in tumor of C57BL/6 mouse xenografted with mouse B16F10 cells at 3.7 MBq, iv after 0.5 hrs by PET imaging analysis; format: ADME, organism-based, Neoplasm, B16-F10; details: in vivo; outline: as §3
Bone [28] = assay: Biodistribution in bone of C57BL/6 mouse xenografted with mouse B16F10 cells at 3.7 MBq, iv after 2 hrs by gamma-scintillation counting analysis; format: ADME, organism-based, Bone element, B16-F10; details: in vivo; outline: as §2
Zone of skin [29] = assay: Biodistribution in skin of C57BL/6 mouse xenografted with mouse B16F10 cells at 3.7 MBq, iv after 2 hrs by gamma-scintillation counting analysis; format: ADME, organism-based, B16-F10; details: in vivo; outline: as §2
Brain [30] = assay: Biodistribution in brain of C57BL/6 mouse xenografted with mouse B16F10 cells at 3.7 MBq, iv after 1 hr by gamma-scintillation counting analysis; format: ADME, organism-based, B16-F10; details: in vivo; outline: as §2
Nucleic Acid [31] = assay: Ratio of drug uptake in tumor to muscle of C57BL/6 mouse xenografted with mouse B16F10 cells at 3.7 MBq, iv after 2 hrs by gamma-scintillation counting analysis; format: ADME, organism-based, B16-F10; details: in vivo; outline: as §1
Mus musculus [32] = assay: Biodistribution in tumor of C57BL/6 mouse xenografted with mouse B16F10 cells at 3.7 MBq, iv after 2 hrs by gamma-scintillation counting analysis; format: ADME, organism-based, Neoplasm, B16-F10; details: in vivo; outline: as §2
Intestine [33] = assay: Biodistribution in intestine of C57BL/6 mouse xenografted with mouse B16F10 cells at 3.7 MBq, iv after 2 hrs by gamma-scintillation counting analysis; format: ADME, organism-based, B16-F10; details: in vivo; outline: as §2
Mus musculus [34] = assay: Biodistribution in lungs of C57BL/6 mouse xenografted with mouse B16F10 cells at 3.7 MBq, iv after 1 hr by gamma-scintillation counting analysis; format: ADME, organism-based, Lung, B16-F10; details: in vivo; outline: as §2
Pancreas [35] = assay: Biodistribution in pancreas of C57BL/6 mouse xenografted with mouse B16F10 cells at 3.7 MBq, iv after 2 hrs by gamma-scintillation counting analysis; format: ADME, organism-based, B16-F10; details: in vivo; outline: as §2
Muscle tissue [36] = assay: Biodistribution in muscle of C57BL/6 mouse xenografted with mouse B16F10 cells at 3.7 MBq, iv after 1 hr by gamma-scintillation counting analysis; format: ADME, organism-based, B16-F10; details: in vivo; outline: as §2
Blood [37] = assay: Biodistribution in blood of C57BL/6 mouse xenografted with mouse B16F10 cells at 3.7 MBq, iv after 1 hr by gamma-scintillation counting analysis; format: ADME, organism-based, B16-F10; details: in vivo; outline: as §2
Stomach [38] = assay: Biodistribution in stomach of C57BL/6 mouse xenografted with mouse B16F10 cells at 3.7 MBq, iv after 1 hr by gamma-scintillation counting analysis; format: ADME, organism-based, B16-F10; details: in vivo; outline: as §2
Nucleic Acid [39] = assay: Ratio of drug uptake in tumor to lungs of C57BL/6 mouse xenografted with mouse B16F10 cells at 3.7 MBq, iv after 1 hr by gamma-scintillation counting analysis; format: ADME, organism-based, B16-F10; details: in vivo; outline: as §1
[40] = Drug uptake in tumor of C57BL/6 mouse xenografted with mouse B16F10 cells at 3.7 MBq, iv after 1 hr by PET imaging analysis; format: ADME, organism-based, Neoplasm, B16-F10; details: in vivo; outline: as §3
Mus musculus [41] = assay: Biodistribution in eye of C57BL/6 mouse xenografted with mouse B16F10 cells at 3.7 MBq, iv after 1 hr by gamma-scintillation counting analysis; format: ADME, organism-based, B16-F10; details: in vivo; outline: as §2

Compound: CCN(CC)CCNC(=O)c1ccc([18F])nc1
- Ratio (Nucleic Acid [1]): 10.49
- Ratio (Nucleic Acid [2]): 39.2
- Drug uptake (Spleen [3]): 0.56 % ID/g
- Drug uptake (Liver [4]): 1.07 % ID/g
- Ratio (Nucleic Acid [5]): 2.24
- Ratio (Nucleic Acid [6]): 20.44
- Drug uptake (Zone of skin [7]): 2.37 % ID/g
- Drug uptake (Brain [8]): 0.41 % ID/g
- Drug uptake (Bone [9]): 3.48 % ID/g
- Drug uptake (Kidney [10]): 5.63 % ID/g
- Drug uptake (Intestine [11]): 3.46 % ID/g
- Drug uptake (Kidney [12]): 1.2 % ID/g
- Drug uptake (Liver [13]): 4.47 % ID/g
- Drug uptake (Mus musculus [14]): 32.23 % ID/g
- Drug uptake (Muscle tissue [15]): 0.52 % ID/g
- Drug uptake (Spleen [16]): 2.88 % ID/g
- Drug uptake (Heart [17]): 0.4 % ID/g
- Drug uptake (Mus musculus [18]): 0.92 % ID/g
- Ratio (Nucleic Acid [19]): 11.24
- Drug uptake (Mus musculus [20]): 9.54 % ID/g
- Drug uptake (Pancreas [21]): 3.58 % ID/g
- Drug uptake (Stomach [22]): 2.27 % ID/g
- Ratio (Nucleic Acid [23]): 7.26
- Drug uptake (Heart [24]): 1.54 % ID/g
- Drug uptake (Blood [25]): 0.2 % ID/g
- Drug uptake [26]: 8.47 % ID/g
- Drug uptake [27]: 7.54 % ID/g
- Drug uptake (Bone [28]): 2.12 % ID/g
- Drug uptake (Zone of skin [29]): 0.71 % ID/g
- Drug uptake (Brain [30]): 1.56 % ID/g
- Ratio (Nucleic Acid [31]): 15.22
- Drug uptake (Mus musculus [32]): 9.29 % ID/g
- Drug uptake (Intestine [33]): 0.89 % ID/g
- Drug uptake (Mus musculus [34]): 1.52 % ID/g
- Drug uptake (Pancreas [35]): 0.71 % ID/g
- Drug uptake (Muscle tissue [36]): 1.11 % ID/g
- Drug uptake (Blood [37]): 0.46 % ID/g
- Drug uptake (Stomach [38]): 5.03 % ID/g
- Ratio (Nucleic Acid [39]): 6.23
- Drug uptake [40]: 7.94 % ID/g
- Drug uptake (Mus musculus [41]): 34 % ID/g
